This note sets out measurements from ChEMBL document CHEMBL3526090, “Pharmacokinetic mechanism involved in the prolonged high retention of laninamivir in mouse respiratory tissues after intranasal administration of its prodrug laninamivir octanoate” (Drug Metab Dispos, 2013).

Series [1] in a line: Drug uptake in BALB/cAnNCrlCrlj mouse epithelial lining fluid at 0.5 umol/kg administered intranasally measured at 4 hrs by LC-MS/MS analysis. In kind it is ADME, tissue-based. The note with it: inhaled or intranasal, read-out: Drug uptake. The procedure, abridged:
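Female BALB/c mice were dosed intranasally at 0.5 μmol/kg (2.5 ml/kg), N=3–4 per time point. At each sampling time, blood was taken by cardiac puncture, BAL was done with 3 × 1 ml PBS, and lungs were homogenized in 50% acetonitrile. LO and laninamivir were quantified by LC-MS/MS, calibrated over 1–100 ng/ml and 0.5–100 ng/ml respectively. ELF concentration was calculated as CBAL × (urea in plasma / urea in BAL).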

Series [2] is described as follows: Cmax in BALB/cAnNCrlCrlj mouse plasma at 0.5 umol/kg administered intranasally. In kind it is ADME, cell-free. More on the design: dose 0.5 umol/kg, route nasal. The note with it: inhaled or intranasal. The procedure, abridged: (§1)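 Female BALB/c mice (7 weeks old) received a single intranasal dose of 0.5 μmol/kg at 2.5 ml/kg, with N=3–4 per time point up to 24 h. Plasma, BAL fluid (3 × 1 ml PBS pH 7.4) and lung homogenate were taken, and AEBSF was added to a final 5 mM. LO and laninamivir were measured by LC-MS/MS. ELF levels were corrected using the urea ratio between plasma and BAL. Non-compartmental analysis on mean concentrations gave Cmax/Tmax by observation, t1/2 from ≥3 terminal log points, and AUClast by the trapezoidal method.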

Series [3] is described as follows: Aqueous solubility of the compound. The class given is physicochemical. As to conditions: buffer; call rule not given here.
Series [4] in a line: Prodrug activation in primary cultured BALB/c mouse airway epithelial cells assessed as formation of laninamivir at 50 uM measured up to 60 to 90 mins by LC-MS/MS analysis. The class given is cell-based. As to conditions: epithelial cell. In short, it runs like this: (§2)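 Primary airway epithelial cells from BALB/c mice were obtained by collagenase digestion and negative immunomagnetic selection, then grown to confluence on collagen I. Cells were pre-incubated 30 min in serum-free F-12K. For the time course they were exposed to 50 μM LO for up to 120 min; for concentration dependence, to 10–1000 μM LO for 60 min, at 37°C. After ice-cold PBS washes and Triton lysis, intracellular LO and laninamivir were measured by LC-MS/MS and normalized to Lowry protein, in triplicate.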

Series [5] is described as follows: Tmax in BALB/cAnNCrlCrlj mouse plasma at 0.5 umol/kg administered intranasally. The class given is ADME, cell-free. As to conditions: inhaled or intranasal. The procedure, abridged: as §1
Series [6] can be described thus: Lipophilicity, log D of the compound at pH 7.4. The class given is physicochemical. As to conditions: buffer.
Series [7] is described as follows: Prodrug activation in primary cultured BALB/c mouse airway epithelial cells assessed as formation of laninamivir measured at 60 mins by LC-MS/MS analysis. In kind it is cell-based. As to conditions: epithelial cell, 1 h. The procedure, abridged:
as §2

A short description of series [8]: Cmax in BALB/cAnNCrlCrlj mouse epithelial lining fluid at 0.5 umol/kg administered intranasally. The class given is ADME, tissue-based. Also noted: dose 0.5 umol/kg, route nasal. As to conditions: inhaled or intranasal. In short, it runs like this: as §1
In series [9] the test system is Lung. Nature of the series: AUClast in BALB/cAnNCrlCrlj mouse lung at 0.5 umol/kg administered intranasally. The class given is ADME. As to conditions: in vivo, inhaled_or_intranasal. In short, it runs like this:
as §1

Series [10] in a line: Prodrug activation in primary cultured BALB/c mouse airway epithelial cells assessed as formation of laninamivir measured at 50 uM measured at 24 hrs by LC-MS/MS analysis. In kind it is cell-based. The note with it: epithelial cell. The procedure, abridged: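 Confluent primary BALB/c airway epithelial cells were loaded with 50 μM LO for 60 min and then washed. They were then incubated in drug-free medium at 37°C for up to 24 h, with the medium fully replaced at each sampling point. Cells were washed with ice-cold PBS and lysed. LO and laninamivir in medium and cells were measured by LC-MS/MS and normalized to Lowry protein, in triplicate. Release and hydrolysis rate constants were obtained by first-order compartmental modelling.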

The subject of series [11] is Lung. Description: Cmax in BALB/cAnNCrlCrlj mouse lung at 0.5 umol/kg administered intranasally. More on the design: dose 0.5 umol/kg, route nasal. The note with it: in vivo, inhaled_or_intranasal. The class given is ADME. In short, it runs like this: as §1
Series [12] in a line: Tmax in BALB/cAnNCrlCrlj mouse epithelial lining fluid at 0.5 umol/kg administered intranasally. As to conditions: inhaled or intranasal. In kind it is ADME, tissue-based. The procedure, abridged:
as §1

Series [13] can be described thus: AUClast in BALB/cAnNCrlCrlj mouse epithelial lining fluid at 0.5 umol/kg administered intranasally. In kind it is ADME, tissue-based. More on the design: dose 0.5 umol/kg, route nasal, time 0 - last. As to conditions: inhaled or intranasal. In short, it runs like this: as §1
A short description of series [14]: Drug uptake in primary cultured BALB/c mouse airway epithelial cells at 50 uM measured up to 90 mins by LC-MS/MS analysis. The class given is ADME, cell-based. The note with it: epithelial cell. In short, it runs like this: as §2
Series [15] can be described thus: Elimination half life in BALB/cAnNCrlCrlj mouse plasma at 0.5 umol/kg administered intranasally. The class given is ADME, cell-free. As to conditions: inhaled or intranasal, read-out: beta t1/2 (converted). The procedure, abridged: as §1
Series [16] has as its system Lung. Nature of the series: Elimination half life in BALB/cAnNCrlCrlj mouse lung at 0.5 umol/kg administered intranasally. As to conditions: in vivo, inhaled_or_intranasal. In kind it is ADME, tissue-based. In short, it runs like this:
as §1

A short description of series [17]: Tmax in BALB/cAnNCrlCrlj mouse lung at 0.5 umol/kg administered intranasally. The class given is ADME. As to conditions: inhaled or intranasal. In short, it runs like this:
as §1

Series [18] is described as follows: Elimination half life in BALB/cAnNCrlCrlj mouse epithelial lining fluid at 0.5 umol/kg administered intranasally. The note with it: in vivo, inhaled_or_intranasal. The class given is ADME, tissue-based. The procedure, abridged:
as §1

The nature of series [19]: AUClast in BALB/cAnNCrlCrlj mouse plasma at 0.5 umol/kg administered intranasally. In kind it is ADME, cell-free. Also noted: dose 0.5 umol/kg, time 0 - last, route nasal. As to conditions: inhaled or intranasal. In short, it runs like this: as §1

Values after ≈ are worked out from the molar mass of the structure shown.

In general, solubility refers to the dissolved amount per volume that the medium holds. Low readings indicate little dissolved substance, high ones much dissolved substance. One may read the Tmax as the time from dosing to the highest level. As usually defined, the logD is lipophilicity at a set pH, counting ionised and neutral species. Lower therefore signals lower lipophilicity. The term AUC(0-t) denotes the area under the concentration-time curve up to a stated or last time point. The low end stands for low exposure, the high end for high exposure. Consider `CCCCCCCC(=O)OC[C@@H](O)[C@@H](OC)[C@@H]1OC(C(=O)O)=C[C@H](NC(=N)N)[C@H]1NC(C)=O` [LANINAMIVIR OCTANOATE], for which the concentration at 4 h in series [1] stood at 0.348 µM. Also, the Cmax in [2] came to 0.242 µM; in [8] it was 20.4 µM; in the series with Lung [11], 1760 pmol/g. The compound further returned a solubility in series [3] of 1270 µM (≈ 600 µg/mL). Further, the figures for the Drug metabolism result in [4], in series [7] and in series [10] were “metabolite_detected”, “Dose-dependent effect” and “metabolite_detected”, respectively. Also, the time to peak (Tmax) in series [5] was found to be 30 min; in [12], 1.98 min; in [17] it was 30 min. Besides, in [6], the logD was -0.01. The compound also yielded an AUClast in the series with Lung [9] of 4480 pmol·h/g. Further, the AUC(0-t) is 23.6 µM·h in [13] and 0.323 µM·h in series [19]. Besides, the Drug uptake entry in series [14] is reported as “Active”. Moreover, the half-life in series [15] was 36 min. The entries for the “beta t1/2” value (in the series on Lung [16]; in [18]) were 78 min and 66 min, respectively.
